Data from ChEMBL document CHEMBL1147066, “Structural basis of action for a human ether-a-go-go-related gene 1 potassium channel activator” (Proc Natl Acad Sci U S A, 2007).

Key:
[1] = target: Voltage-gated inwardly rectifying potassium channel KCNH2 (Homo sapiens, UniProt Q12809, Y652A); test: Activation of human ERG1 Y652A mutant expressed in Xenopus laevis oocytes assessed as slowing of tail current deactivation at 3 uM by two electrode voltage clamp technique; assay type: cell-based; conditions: oocyte
In short: (§1)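 hERG1 (WT or point mutant) cRNA injected into Xenopus oocytes; two-electrode voltage clamp 1-5 days later. Bath: 96 mM NaCl, 2 mM KCl, 1 mM CaCl2, 2 mM MgCl2, 5 mM Hepes, pH 7.6. Holding potential -90 mV. Protocols repeated 10-15 min after adding compound to the bath, diluted from a 10 mM DMSO stock; one concentration per oocyte.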

[2] = target: T1, Voltage-gated inwardly rectifying potassium channel KCNH2 (Homo sapiens, UniProt Q12809); test: Activation of human ERG1 isoform 1 expressed in Xenopus laevis oocytes assessed as shifting of voltage dependence of inactivation towards positive potentials at 30 uM by two electrode voltage clamp technique; assay type: cell-based; conditions: oocyte; in short: as §1
[3] = target: T1, Voltage-gated inwardly rectifying potassium channel KCNH2; test: Binding affinity to human ERG1 expressed in Xenopus laevis oocytes assessed as half-saturation concentration; assay type: cell-based, Oocyte; conditions: read-out: Activity
[4] = target: T1, Voltage-gated inwardly rectifying potassium channel KCNH2; test: Activation of human ERG1 expressed in CHO cells assessed as enhancement of current magnitude at 10 uM by two electrode voltage clamp technique; assay type: cell-based
[5] = target: Voltage-gated inwardly rectifying potassium channel KCNH2 (Homo sapiens, UniProt Q12809, Y667A); test: Activation of human ERG1 Y667A mutant expressed in Xenopus laevis oocytes assessed as shifting of voltage dependence of inactivation towards positive potentials at 3 uM by two electrode voltage clamp technique; assay type: cell-based; conditions: oocyte; in short: as §1
[6] = target: Voltage-gated inwardly rectifying potassium channel KCNH2 (Homo sapiens, UniProt Q12809, G628C/S631C); test: Effect on human ERG1 G628C/S631C mutant expressed in Xenopus laevis oocytes at 3 uM by two electrode voltage clamp technique; assay type: cell-based; conditions: oocyte
[7] = target: T1, Voltage-gated inwardly rectifying potassium channel KCNH2; test: Activation of human ERG1 isoform 1 expressed in Xenopus laevis oocytes assessed as shifting of voltage dependence of inactivation towards positive potentials at 3 uM by two electrode voltage clamp technique; assay type: cell-based; conditions: oocyte; in short: as §1
[8] = target: T2, Voltage-gated inwardly rectifying potassium channel KCNH2 (Homo sapiens, UniProt Q12809, N658A); test: (§2) Activation of human ERG1 N658A mutant expressed in Xenopus laevis oocytes assessed as slowing of tail current deactivation at 3 uM by two electrode voltage clamp technique; assay type: cell-based; conditions: oocyte; in short: as §1
[9] = target: T3, Voltage-gated inwardly rectifying potassium channel KCNH2 (Homo sapiens, UniProt Q12809, L666A); test: Inhibition of human ERG1 L666A mutant expressed in Xenopus laevis oocytes assessed as decrease in current amplitude by two electrode voltage clamp technique; assay type: cell-based; conditions: oocyte; in short: as §1
[10] = target: T4, Voltage-gated inwardly rectifying potassium channel KCNH2 (Homo sapiens, UniProt Q12809, F557L); test: Activation of human ERG1 F557L mutant expressed in Xenopus laevis oocytes assessed as shifting of voltage dependence of inactivation towards positive potentials at 30 uM by two electrode voltage clamp technique; assay type: cell-based; conditions: oocyte; in short: as §1
[11] = target: T4, Voltage-gated inwardly rectifying potassium channel KCNH2; test: (§3) Activation of human ERG1 F557L mutant expressed in Xenopus laevis oocytes assessed as slowing of tail current deactivation at 3 uM by two electrode voltage clamp technique; assay type: cell-based; conditions: oocyte; in short: as §1
[12] = target: T1, Voltage-gated inwardly rectifying potassium channel KCNH2; test: Activation of human ERG1 isoform 1 expressed in Xenopus laevis oocytes assessed as enhancement of current magnitude by two electrode voltage clamp technique; assay type: cell-based; conditions: oocyte
[13] = target: T3, Voltage-gated inwardly rectifying potassium channel KCNH2; test: Activation of human ERG1 L666A mutant expressed in Xenopus laevis oocytes assessed as shifting of voltage dependence of inactivation towards positive potentials at 3 uM by two electrode voltage clamp technique; assay type: cell-based; conditions: oocyte; in short: as §1
[14] = target: T4, Voltage-gated inwardly rectifying potassium channel KCNH2; test: as §3; assay type: cell-based; conditions: oocyte; in short: as §1; remark: listed apart in the source
[15] = target: Voltage-gated inwardly rectifying potassium channel KCNH2 (Homo sapiens, UniProt Q12809, V549A); test: Activation of human ERG1 V549A mutant expressed in Xenopus laevis oocytes assessed as shifting of voltage dependence of inactivation towards positive potentials at 3 uM by two electrode voltage clamp technique; assay type: cell-based; conditions: oocyte; in short: as §1
[16] = target: T5, Voltage-gated inwardly rectifying potassium channel KCNH2 (Homo sapiens, UniProt Q12809, V659A); test: (§4) Activation of human ERG1 V659A mutant expressed in Xenopus laevis oocytes assessed as slowing of tail current deactivation at 3 uM by two electrode voltage clamp technique; assay type: cell-based; conditions: oocyte; in short: as §1
[17] = target: T1, Voltage-gated inwardly rectifying potassium channel KCNH2; test: Activation of human ERG1 isoform 1 expressed in Xenopus laevis oocytes assessed as slowing of tail current deactivation by two electrode voltage clamp technique; assay type: cell-based; conditions: oocyte; in short: as §1
[18] = target: Voltage-gated inwardly rectifying potassium channel KCNH2 (Homo sapiens, UniProt Q12809, I662A); test: Activation of human ERG1 I662A mutant expressed in Xenopus laevis oocytes assessed as shifting of voltage dependence of inactivation towards positive potentials at 3 uM by two electrode voltage clamp technique; assay type: cell-based; conditions: oocyte; in short: as §1
[19] = target: T5, Voltage-gated inwardly rectifying potassium channel KCNH2; test: as §4; assay type: cell-based; conditions: oocyte; in short: as §1; remark: listed apart in the source
[20] = target: T3, Voltage-gated inwardly rectifying potassium channel KCNH2; test: Activation of human ERG1 L666A mutant expressed in Xenopus laevis oocytes assessed as shifting of voltage dependence of inactivation towards positive potentials at 30 uM by two electrode voltage clamp technique; assay type: cell-based; conditions: oocyte; in short: as §1
[21] = target: Voltage-gated inwardly rectifying potassium channel KCNH2 (Homo sapiens, UniProt Q12809, L550A); test: Activation of human ERG1 L550A mutant expressed in Xenopus laevis oocytes assessed as shifting of voltage dependence of inactivation towards positive potentials at 3 uM by two electrode voltage clamp technique; assay type: cell-based; conditions: oocyte; in short: as §1
[22] = target: T1, Voltage-gated inwardly rectifying potassium channel KCNH2; test: Activation of human ERG1 isoform 1 expressed in Xenopus laevis oocytes assessed as shifting of voltage dependence of inactivation towards positive potentials by two electrode voltage clamp technique; assay type: cell-based, Oocyte; in short: as §1
[23] = target: T2, Voltage-gated inwardly rectifying potassium channel KCNH2; test: as §2; assay type: cell-based; conditions: oocyte; in short: as §1; remark: listed apart in the source
[24] = target: T1, Voltage-gated inwardly rectifying potassium channel KCNH2; test: Activation of human ERG1 isoform 1 expressed in Xenopus laevis oocytes assessed as shifting of voltage dependence of inactivation towards positive potentials at 10 uM by two electrode voltage clamp technique; assay type: cell-based; conditions: oocyte; in short: as §1
[25] = target: T1, Voltage-gated inwardly rectifying potassium channel KCNH2; test: Activation of human ERG1 isoform 1 expressed in Xenopus laevis oocytes assessed as shifting of voltage dependence of inactivation towards positive potentials at 1 uM by two electrode voltage clamp technique; assay type: cell-based; conditions: oocyte; in short: as §1
[26] = target: T6, Voltage-gated inwardly rectifying potassium channel KCNH2 (Homo sapiens, UniProt Q12809, L553A); test: (§5) Activation of human ERG1 L553A mutant expressed in Xenopus laevis oocytes assessed as slowing of tail current deactivation at 3 uM by two electrode voltage clamp technique; assay type: cell-based; conditions: oocyte; in short: as §1
[27] = target: T1, Voltage-gated inwardly rectifying potassium channel KCNH2; test: Activation of human ERG1 isoform 1 expressed in Xenopus laevis oocytes assessed as increase in peak tail current magnitude by two electrode voltage clamp technique; assay type: cell-based, Oocyte
[28] = target: T6, Voltage-gated inwardly rectifying potassium channel KCNH2; test: as §5; assay type: cell-based; conditions: oocyte; in short: as §1; remark: listed apart in the source

COc1ccc2nccc(C(=O)CC[C@@H]3CCN(CC#Cc4cc(F)cc(F)c4F)C[C@@H]3C(=O)O)c2c1
Activity [1]: Active | Activity [2]: 36.9 mV | Kd [3]: 9.4 µM | Activity [4]: 15% | Activity [5]: Active | Activity [6]: Not Active | Activity [7]: 17.2 mV | Activity [8]: Not Active | Activity [9]: Active | Activity [10]: < 10 mV | Activity [11]: Not Active | Activity [12]: Active | Activity [13]: Active | Activity [14]: Not Active | Activity [15]: Active | Activity [16]: Not Active | Activity [17]: Active | Activity [18]: Active | Activity [19]: Not Active | Activity [20]: < 10 mV | Activity [21]: Active | EC50 [22]: 8 µM | Activity [23]: Not Active | Activity [24]: 28 mV | Activity [25]: 10.2 mV | Activity [26]: Not Active | EC50 [27]: 15 µM | Activity [28]: Not Active
